Assay results taken from ChEMBL document CHEMBL4364242, “Novel cationic bis(acylhydrazones) as modulators of Epstein-Barr virus immune evasion acting through disruption of interaction between nucleolin and G-quadruplexes of EBNA1 mRNA” (Eur J Med Chem, 2019).
pIC50: −log10 of the molar value. Activity calls are given as the source filed them. No cut-off for these calls is given here.

What was measured:
Homo sapiens = species: Homo sapiens; test: Binding affinity to […] assessed as increase in melting temperature at 1 uM by fluorescence method
Procedure, shortened: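 F-25TAG-T telomeric DNA (5'-FAM/3'-TAMRA) melted with 1 μM ligand in K-100 buffer (10 mM LiAsO2Me2, 100 mM KCl, pH 7.3). Heating 25–95 °C at 0.5 °C/min. ΔTm derived from first-derivative Tm maxima relative to the no-ligand run.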

[1] = Inhibition of recombinant NCL (unknown origin)/EB virusG4-EBNA1 mRNA interaction at 10 uM by RNA pull-down assay
Procedure, shortened: (§1)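 Biotin-TEG RNA (g4-EBNA1 or non-G4 GM) folded in 10 mM Tris pH 7.5, 100 mM KCl, 0.1 mM EDTA (95 °C 5 min, cooled 2 °C/min), then bound to blocked streptavidin beads. 200 ng recombinant NCL added for 90 min at room temperature with 10 μM compound or DMSO. Beads washed up to 800 mM KCl; eluates western-blotted for NCL.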

NCI-H1299 [2] = test: Immunostimulatory activity in human H1299 cells transfected with murine MHC class I Kb and 235GAr-OVA cocultured with mouse CD8+ T-cells assessed as increase in IL-2 level at 10 uM incubated for 3 days by ELISA; assay type: functional
Procedure, shortened: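 Kb/235GAr-OVA co-transfected H1299 cells, exposed to compound for 40 h, then 10^5 cells incubated 3 days at 37 °C with 4×10^5 OT-I CD8+ T cells. Supernatant IL-2 quantified by ELISA.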

[3] = Inhibition of recombinant NCL (unknown origin)/GM mRNA (unknown origin) interaction at 10 uM by RNA pull-down assay; procedure, shortened: as §1
[4] = Growth inhibition of human MUTU-I cells incubated for 24 hrs by MTT assay
Procedure, shortened: (§2)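 Mutu-1 EBV-positive Burkitt lymphoma cells, about 30,000 per well, treated with compound (0.5–100 μM) or DMSO for 24 or 48 h. MTT (5 mg/mL) added for 4 h, formazan dissolved in isopropanol/0.1 N HCl/10% Triton X-100, absorbance at 540 nm; viability expressed versus DMSO.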

[5] = Binding affinity to […] (unknown origin) assessed as increase in melting temperature at 1 uM by fluorescence method
Procedure, shortened: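 Labeled F-myc22-T DNA (5'-FAM/3'-TAMRA) melted with 1 μM ligand in K-1 buffer (10 mM LiAsO2Me2, 1 mM KCl, 99 mM LiCl, pH 7.3). Ramp 0.5 °C/min from 25 to 95 °C. Tm taken from first-derivative maxima and ΔTm calculated versus ligand-free control.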

NCI-H1299 [6] = test: Immunostimulatory activity in human H1299 cells transfected with murine MHC class I Kb and OVA cocultured with mouse CD8+ T-cells assessed as increase in IL-2 level at 5 or 10 uM incubated for 3 days by ELISA; assay type: functional, cell-based
Procedure, shortened: (§3)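 H1299 cells co-transfected with mouse Kb and OVA or GAr-OVA, treated with 5 or 10 μM compound or DMSO. After 40 h, 10^5 cells co-cultured with 4×10^5 naive OT-I CD8+ T cells from female mouse lymph nodes, 37 °C, for 3 days. IL-2 in supernatant measured by ELISA.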

[7] = Displacement of TO from EB virus g4-EBNA1 mRNA measured after 5 mins by FID assay; design: species or system human gammaherpesvirus 4
Procedure, shortened: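 g4-EBNA1 RNA annealed 95 °C 5 min in K100 buffer (10 mM KAsO2Me2, 100 mM KCl, 1 mM EDTA, 1% DMSO), then mixed with TO; final 0.25 μM RNA and 0.5 μM TO, ligand 0–2.5 μM. Fluorescence read after 5 min shaking (485/520 nm), in duplicate. Displacement = 100×(1−F/F0); DC50 interpolated from the curve.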

human gammaherpesvirus 4 [8] = test: Binding affinity to EB virus F-g4-EBNA1 mRNA assessed as increase in melting temperature at 1 uM by fluorescence method
NCI-H1299 [9] = test: Effect on 235Gar-OVA expression in human H1299 cells at 10 uM incubated for 40 hrs by western blot analysis; assay type: functional; design: unit not given here
Procedure, shortened: (§4)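 OVA or 235GAr-OVA constructs transiently transfected into H1299 cells, followed by 40 h exposure to 10 μM compound or DMSO. Whole-cell lysates immunoblotted with rabbit anti-OVA; signal normalized to GAPDH. Experiments repeated at least three times.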

human gammaherpesvirus 4 [10] = test: Binding affinity to EBNA1 G4-quadruplex in human H1299 cells assessed as EB virus EBNA1 expression at 10 uM incubated for 40 hrs by western blot analysis; assay type: cell-based
Procedure, shortened: (§5)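 H1299 cells in RPMI-1640 with 10% FBS at 37 °C, 5% CO2, transiently transfected with EBNA1 or EBNA1ΔGAr constructs, then treated with 10 μM compound (DMSO vehicle) for 40 h. Lysates taken 48 h post-transfection and western blotted with anti-EBNA1 (OT1X). Levels normalized to GAPDH; at least three repeats.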

NCI-H1299 [11] = test: Effect on 235Gar-OVA expression in human H1299 cells incubated for 40 hrs by western blot analysis; assay type: functional, cell-based
Procedure, shortened: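 235GAr-OVA-transfected H1299 cells treated 40 h with compound at 0, 7.5, 10 or 15 μM. Anti-OVA western blot with band intensities normalized to GAPDH.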

human gammaherpesvirus 4 [12] = test: Binding affinity to EBNA1 G4-quadruplex in human H1299 cells assessed as EB virus EBNA1 deleted GAr expression at 10 uM incubated for 40 hrs by western blot analysis; assay type: cell-based; procedure, shortened: as §5
[13] = Growth inhibition of human MUTU-I cells incubated for 48 hrs by MTT assay; procedure, shortened: as §2
[14] = Inhibition of native NCL/EB virus G4-EBNA1 mRNA interaction in human H1299 cells assessed as reduction in PLA signals per cell at 5 uM incubated for overnight by proximity ligation assay (reference value: 1.83 +/- 0.54); assay type: cell-based
NCI-H1299 [15] = test: Effect on OVA expression in human H1299 cells at 10 uM incubated for 40 hrs by western blot analysis; assay type: functional; design: unit not given here; procedure, shortened: as §4
[16] = Inhibition of human NCL/EB virus G4-EBNA1 mRNA interaction in human MUTU-I cells assessed as reduction in PLA signals per cell at 5 uM incubated for […] by proximity ligation assay (reference value: 1.68 +/- 0.44); assay type: cell-based
Procedure, shortened: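 Mutu-1 cells carrying endogenous EBNA1 treated 36 h with 5 μM compound or DMSO. Processed by EBNA1 mRNA in situ hybridization combined with an anti-nucleolin PLA; nuclear PLA dots per cell counted across two biological replicates, ≥200 cells per sample.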

NCI-H1299 [17] = test: Immunostimulatory activity in human H1299 cells transfected with murine MHC class I Kb and 235GAr-OVA cocultured with mouse CD8+ T-cells assessed as increase in IL-2 level at 5 or 10 uM incubated for 3 days by ELISA; assay type: functional; procedure, shortened: as §3

| SMILES | ΔTm (Homo sapiens) | fold change (FC) [1] | fold change (FC) (NCI-H1299 [2]) | inhibition [3] | GI50 at 24 h [4] | ΔTm [5] | Activity (NCI-H1299 [6]) | pIC50 [7] | Activity (human gammaherpesvirus 4 [8]) | Activity (NCI-H1299 [9]) | Activity (human gammaherpesvirus 4 [10]) | Activity (NCI-H1299 [11]) | Activity (human gammaherpesvirus 4 [12]) | GI50 at 48 h [13] | Activity [14] | Activity (NCI-H1299 [15]) | Activity [16] | ΔTm (human gammaherpesvirus 4 [8]) | fold change (FC) (NCI-H1299 [17]) |
| --- | --- | --- | --- | --- | --- | --- | --- | --- | --- | --- | --- | --- | --- | --- | --- | --- | --- | --- | --- |
| C[n+]1ccc(/C=N/NC(=O)c2cccc(C(=O)N/N=C/c3cc[n+](C)c4ccccc34)n2)c2ccccc21.[I-].[I-] | 15 to 30 °C | 10 | >2 | inactive | > 100 µM | 15 to 30 °C | inactive | 6.59 | Active | 162 | Active | Dose-dependent effect | inactive | ≥ 100 µM | 0.27 | 101 | – | – | – |
| C[n+]1ccc(/C=N/NC(=O)c2ccc3ccc4ccc(C(=O)N/N=C/c5cc[n+](C)c6ccccc56)nc4c3n2)c2ccccc21.[I-].[I-] | 15 to 30 °C | 10 | – | inactive | 50 to 100 µM | 15 to 30 °C | inactive | 6.52 | – | 189 | Active | Dose-dependent effect | inactive | 20 µM | 0.4 | 96 | 0.59 | 20 to 30 °C | >2 |
